In the library only some 3.2% were active in any assay of this set; here they are far more common.
HTRA1 inhibitor: HTRA1 (human) protease inhibition. Q92743. recombinant HTRA1, FP-rhodamine activity-based probe, fluorescence polarization. inhibition, % at 5.96 µM. 340,000 tested, 0.5% active. AID 504803; in the data active = inhibition above about 36%;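 also: 0% = enzyme with DMSO and 100% = wells lacking enzyme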
DAGLB inhibitor: blocks human DAGLB lipase activity; Q8NCG7; HEK293T DAGLB membrane lysate, EnzChek fluorogenic substrate; AID 504411; inhibition, % at 5.17 µM; 340,000 tested, 0.059% active; in the data active = inhibition above about 34%;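 also: 0% = enzyme with vehicle and 100% = wells lacking enzyme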
ABHD4 inh: ABHD4 (mouse) inhibition, primary FP screen | Q8VD66 | purified mABHD4, FP-Rh probe fluorescence polarization | inhibition, % at 8.92 µM | 370,000 tested, 0.54% active | AID 720543;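 active = inhibition exceeding the mean over every tested compound plus 3 SD, cut at about 30% in these data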;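 also: 0% = plate median of compound wells and 100% = S159A mutant with DMSO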
Target sequence (Q8VD66 whole entry, looked up): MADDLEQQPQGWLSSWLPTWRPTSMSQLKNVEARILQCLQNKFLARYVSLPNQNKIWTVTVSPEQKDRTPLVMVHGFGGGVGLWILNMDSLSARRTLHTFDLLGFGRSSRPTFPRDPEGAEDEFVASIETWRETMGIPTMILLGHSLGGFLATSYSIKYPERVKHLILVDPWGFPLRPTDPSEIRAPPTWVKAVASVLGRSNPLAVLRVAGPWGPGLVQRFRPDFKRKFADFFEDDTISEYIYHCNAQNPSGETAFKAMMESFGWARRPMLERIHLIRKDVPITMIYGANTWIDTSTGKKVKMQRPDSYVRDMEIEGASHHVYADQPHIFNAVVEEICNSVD
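System: mouse ABHD4 enzyme, wild type / Medium: HEPES pH 7.0, NaCl, Pluronic buffer / Reagent: FP-Rh activity-based fluorescent probe / Control set: S159A mutant high control, sample median low control / Detection: fluorescence polarization with parallel and perpendicular emission, 525/598 nm / Schedule: 45 min + 60 min at 25 °C / Compound dosing: 8.92 µM, single dose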
LEDGF integ inh: blocks HIV-1 LEDGF/p75-dependent DNA integration. 370,000 tested, 0.64% active. AID 743269. inhibition, % at 3.7 µM. TR-FRET IN-LEDGF/p75 DNA integration, Eu/Cy5;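 active = inhibition above the screen-wide mean plus 3 SD, cut at about 13% in these data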;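 also: signal is the Cy5 over europium emission ratio at 671 and 618 nm; 0% = plate median of compound wells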
PRMT1 inh: PRMT1 (human) inhibition, primary screen | Q99873 | recombinant PRMT1, activity-based probe fluorescence polarization | inhibition, % at 2.79 µM | 370,000 tested, 1.3% active;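 active = inhibition above about 21% made by adding two undisclosed values, limit read from the data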
Target sequence (Q99873 whole entry, looked up): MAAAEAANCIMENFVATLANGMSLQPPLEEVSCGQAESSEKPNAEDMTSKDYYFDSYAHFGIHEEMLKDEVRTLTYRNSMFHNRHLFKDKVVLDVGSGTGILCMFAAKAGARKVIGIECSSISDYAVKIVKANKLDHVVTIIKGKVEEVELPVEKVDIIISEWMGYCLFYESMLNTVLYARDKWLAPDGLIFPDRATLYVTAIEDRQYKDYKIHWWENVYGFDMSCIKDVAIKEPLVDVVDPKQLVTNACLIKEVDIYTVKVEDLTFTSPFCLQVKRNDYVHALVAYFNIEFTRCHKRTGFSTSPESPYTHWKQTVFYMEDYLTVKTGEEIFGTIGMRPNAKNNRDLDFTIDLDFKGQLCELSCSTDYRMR
rCAG binder: r(CAG) repeat RNA binding; TO-PRO-1 dye displacement fluorescence; inhibition, % at 3 µM; 370,000 tested, 1.3% active; AID 651821;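 active = inhibition above the plate cutoff, the mean of all test compounds on that plate plus 3 SD, cut at about 35% in these data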;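 also: 0% = DMSO alone and 100% = 100 µM mitoxantrone as full dye displacement; higher means more dye released from RNA so lower well fluorescence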
rCAG bind conf: r(CAG) RNA repeat binding, confirmation. inhibition, % at 3 µM. TO-PRO-1 dye displacement fluorescence. AID 652065. shares compounds with rCAG binder. 4,300 tested, 70% active;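 active = inhibition above a per-plate cutoff, the mean inhibition of sample wells plus 3 SD, cut at about 35% in these data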;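 also: loss of TO-PRO-1 fluorescence as compound displaces dye from 1x1 AA loop RNA; 0% = DMSO only wells and 100% = 100 µM mitoxantrone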
DNA CAG counter: DNA CAG dye complex inhibition counter-screen | shares compounds with rCAG binder | d(CAG) DNA oligo TO-PRO-1 dye displacement, fluorescence | inhibition, % at 3 µM | 4,300 tested, 94% active | AID 652068;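 active = inhibition above its plate's cutoff, the mean test-well inhibition plus 3 SD, cut at about 4.8% in these data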;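 also: 0% = DNA dye mix with DMSO and 100% = 100 µM mitoxantrone; hits displace the dye from DNA and so lower well fluorescence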
dCAG dye DR: counter-screen for rCAG binders: inhibitors of DNA CAG TO-PRO-1 complex; 250 tested, 20% active; DNA CAG/GTC duplex TO-PRO-1 dye displacement fluorescence; AID 686960; IC50, µM; shares compounds with rCAG binder; in the data active = IC50 below about 10 µM
PRMT1 inh conf: confirmation of human PRMT1 inhibitors. shares compounds with PRMT1 inh. inhibition, % at 2.79 µM. 3,300 tested, 42% active. AID 687036. recombinant His-PRMT1, activity-based probe fluorescence polarization;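 active = mean inhibition across replicates above the hit cutoff derived for the earlier primary screen, cut at about 22% in these data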
mABHD4 conf: confirmation of mouse ABHD4 inhibitors. shares compounds with ABHD4 inh. purified mABHD4, FP-Rh probe fluorescence polarization. 1,800 tested, 55% active. inhibition, % at 8.92 µM;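 active = mean inhibition across replicates above the hit cutoff set in the primary screen, cut at about 30% in these data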;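 also: 0% = wild-type ABHD4 with DMSO and 100% = catalytically dead S159A mutant with DMSO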
* hit, by the source's call; i = inactive; / = no result given.

SMILES | HTRA1 inhibitor | DAGLB inhibitor | ABHD4 inh | LEDGF integ inh | PRMT1 inh | rCAG binder | rCAG bind conf | DNA CAG counter | PRMT1 inh conf | mABHD4 conf | others
COc1cc(NS(=O)(=O)c2ccc(Nc3nc(-c4ccccn4)cs3)cc2)nc(OC)n1 | 12 | 5 | 35* | -1 | 2 | 45* | 34 | 8.9* | / | 31*
CCCCC(=O)Nc1ccc(C(=O)Nc2ccc3c(c2)OCO3)cc1 | 0 | 0 | 5 | 0 | 2 | -1 | / | / | / | /
COc1ccc2oc(=O)cc(CN(C)Cc3ccccc3)c2c1 | -12 | -10 | -6 | -2 | 3 | -2 | / | / | / | /
CN(C)c1ncc(C2=C(Cl)C(=O)C(N3CCCC3)=C(Cl)C2=O)s1 | 39* | 6 | 63* | 63* | 68* | 65* | 55* | 24* | / | 83* | dCAG dye DR=i
Cc1cc(/C=C2\SC(=S)NC2=O)c(C)n1-c1ccc(O)cc1 | -18 | 9 | 35* | 2 | -5 | 49* | 42* | 14* | / | 44*
CC(C)(C)c1ccc(CC(=O)N2CCC2(C)C(=O)NS(=O)(=O)c2cccc(C#N)c2)cc1 (configuration not stated) | / | / | 5 | -1 | 1 | 30 | / | / | / | /
CC(C)C(=O)N(c1cc2sc(=O)oc2c2ccccc12)S(=O)(=O)c1cccs1 | 17 | 13 | 42* | -5 | 81* | 77* | 48* | 23* | 22* | 20
O=C(Nc1ccc2c(c1)OCO2)c1ccc(Br)s1 | -8 | -4 | 2 | -1 | 1 | 5 | / | / | / | /
O=C1Nc2cc(C(=O)N3CCN(Cc4ccccc4)CC3)ccc2SC1N1CCOCC1 (configuration not stated) | 4 | 3 | 0 | -1 | -2 | -7 | / | / | / | /
Cc1cc(C)c(S(=O)(=O)/N=C2\C=C(NS(=O)(=O)c3ccccc3)C(=O)c3ccccc32)c(C)c1 | 13 | 22 | 45* | -1 | 2 | 45* | 85* | 57* | / | 42*
O=C1NC(=S)S/C1=C\c1cc(Cl)cc(Cl)c1O | -51 | 34 | -167 | 10 | 32* | 38* | 47* | 15* | 34* | /
N#Cc1c(SCC(=O)Nc2nc3ccccc3s2)sc2c(O)cc(=O)[nH]c12 | -15 | 17 | -23 | 5 | 52* | 63* | 60* | 26* | 7 | / | dCAG dye DR=9.3*
N#Cc1c(NC(=O)c2cccc(S(=O)(=O)Nc3ccc(C(=O)O)cc3)c2)sc2c1CCCC2 | -2 | 6 | 36* | 1 | 1 | 61* | 46* | 17* | / | 30*
O=C(O)/C(=C/c1ccc(Cl)c([N+](=O)[O-])c1)c1ccc(S(=O)(=O)N2CCCCC2)s1 | 1 | 13 | 10 | 6 | 39* | 89* | 77* | 40* | 9 | /
COc1ccc(C(=O)O)cc1NC(=S)NC(=O)/C=C/c1ccc(C(C)C)cc1 | -27 | 4 | -42 | 1 | -4 | 57* | 75* | 40* | / | /
CCOC(=O)C1=C(C)N=c2sc(=Cc3ccc(OCC(=O)O)cc3)c(=O)n2C1c1ccc(Cl)cc1 (configuration not stated) | / | / | -66 | 4 | 42* | 83* | 59* | 26* | 13 | /
COC(=O)[C@]12C[C@H](CC(=O)NCc3ccc(OC)c(OC)c3)C(=O)N(CCC3=CCCCC3)C1=C[C@H](COCc1ccccc1)O[C@@H]2C | / | / | -6 | -3 | 0 | 6 | / | / | / | /
CCN(CC)C(=O)Oc1ccc(Cl)c2cccnc12 | -18 | -3 | 2 | -2 | -5 | -6 | / | / | / | /
CN=C1S/C(=C\c2ccc(OCC(=O)OC)c(OC)c2)C(=O)N1C | 1 | 2 | 0 | 2 | -7 | -5 | / | / | / | /
CCn1c(COc2ccccc2)nnc1SCC(=O)NC1CC1 | -1 | 0 | 3 | 3 | 3 | -6 | / | / | / | /
c1csc(-c2nnsc2-c2nc3ccccc3[nH]2)c1 | -7 | -3 | -6 | 2 | 5 | 4 | / | / | / | /
Cc1nnc(N2C(=O)C(O)=C(C(=O)c3ccco3)C2c2cccc3ccccc23)s1 (configuration not stated) | 3 | 4 | 14 | -2 | 14 | 18 | / | / | / | /
CN(Cc1cnccn1)Cc1c(C(=O)N2CCc3ccccc3C2)nc2ccc(Cl)cn12 | -6 | 0 | 2 | -4 | 3 | -6 | / | / | / | /
Cc1cc(Br)cn2c(Cc3ccccc3C(F)(F)F)c(-c3ccco3)nc12 | / | / | -3 | 0 | 40* | 32 | / | / | 23* | /
CN(C)c1ncnc2c1ncn2[C@H]1CN(C2CCCC2)C[C@@H](CO)O1 | / | / | 5 | -1 | 2 | -2 | / | / | / | /
SMILES | HTRA1 inhibitor | DAGLB inhibitor | ABHD4 inh | LEDGF integ inh | PRMT1 inh | rCAG binder | rCAG bind conf | DNA CAG counter | PRMT1 inh conf | mABHD4 conf | others
O=C(/C=C/c1cccs1)Nc1nc(-c2ccccc2)cs1 | -50 | -1 | -34 | -1 | 0 | 11 | / | / | / | /
O=C(O)c1cc(-c2ccc(-c3ccc(F)cc3)o2)nc2ccccc12 | 2 | 0 | 13 | 3 | 86* | 37* | 17 | 4 | 27* | /
Cc1ccc(C(=O)Nn2c(O)c(C=C3N=c4ccccc4=N3)sc2=S)cc1 | -13 | 2 | -23 | 6 | 55* | 58* | 40* | 16* | 5 | /
N#Cc1ccc(CC(=O)c2ccccc2)[nH]c1=O | 28 | 3 | 43* | 6 | 29* | 35* | 14 | 4 | 0 | /
CCOC(=O)c1ccc(N2NC(=O)/C(=C/c3ccc(OC(=O)c4ccco4)c(OC)c3)C2=O)cc1 | / | / | 33* | -1 | 12 | 84* | 90* | 66* | / | 12
N#Cc1c(SCC(=O)Nc2ccccc2C(F)(F)F)sc2c(O)cc(=O)[nH]c12 | -21 | 7 | -28 | 9 | 31* | 50* | 15 | 6.3* | 5 | /
COc1ccc(S(=O)(=O)Nc2ccc(F)cc2F)cc1C(=O)N1CCOCC1 | 12 | 2 | -2 | -3 | 4 | 1 | / | / | / | /
Cc1oc(-c2ccccc2)cc1C(=O)NC(Cc1c[nH]c2ccccc12)C(=O)O (configuration not stated) | -9 | 5 | -7 | 5 | 30* | 40* | 52* | 18* | 4 | /
N=C1S/C(=C\c2ccc(-c3ccccc3C(=O)O)o2)C(=O)N1c1ccc2c(c1)OCO2 | 8 | 7 | 49* | -1 | 6 | 42* | 30 | 10* | / | 63*

Screening data (PubChem)
